Measurements as given in ChEMBL document CHEMBL5579857, “Fragment-Based Discovery of Novel MUS81 Inhibitors” (ACS Med Chem Lett, 2024).

What was measured:
[1] = Lipophilicity, logD of the compound in octanol/water at pH 7.4 by shake flask method; type: physicochemical
[2] = Efflux ratio of apparent permeability in human Caco-2 cells; type: ADME, cell-based
[3] = molecular target: Voltage-gated inwardly rectifying potassium channel KCNH2 (Homo sapiens, UniProt Q12809); experiment: Inhibition of hERG; type: toxicity
[4] = Metabolic stability in human liver microsomes assessed as intrinsic clearance; type: ADME, Microsome
PDE = experiment: Inhibition of PDE (unknown origin); type: toxicity, Homo sapiens
[5] = molecular target: T1, Prostaglandin G/H synthase 2 (Homo sapiens, UniProt P35354); experiment: Inhibition of COX2 (unknown origin); type: toxicity
T1 sequence (P35354 whole entry): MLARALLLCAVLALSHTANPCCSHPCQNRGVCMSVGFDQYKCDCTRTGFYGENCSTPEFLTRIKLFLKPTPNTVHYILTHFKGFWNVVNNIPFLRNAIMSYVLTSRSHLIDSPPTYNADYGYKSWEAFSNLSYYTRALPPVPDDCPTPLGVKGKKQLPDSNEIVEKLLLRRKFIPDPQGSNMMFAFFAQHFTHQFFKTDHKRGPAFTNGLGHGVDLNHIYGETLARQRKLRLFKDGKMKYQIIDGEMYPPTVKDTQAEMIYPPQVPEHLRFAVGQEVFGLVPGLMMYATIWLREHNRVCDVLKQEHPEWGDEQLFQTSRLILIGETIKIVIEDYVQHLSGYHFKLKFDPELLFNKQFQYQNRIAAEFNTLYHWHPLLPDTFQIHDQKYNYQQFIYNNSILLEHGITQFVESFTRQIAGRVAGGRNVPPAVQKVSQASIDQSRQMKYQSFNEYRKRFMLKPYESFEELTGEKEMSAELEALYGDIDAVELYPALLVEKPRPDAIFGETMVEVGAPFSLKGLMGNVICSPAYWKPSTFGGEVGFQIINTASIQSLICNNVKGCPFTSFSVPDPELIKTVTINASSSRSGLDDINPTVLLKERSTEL

[6] = Kinetic aqueous solubility of the compound at pH 7.4; type: physicochemical; conditions: buffer
[7] = Inhibition of human Avi-tagged MUS81 (246 to 551 residues)/2x8His-tagged EME1 (246 to 570 residues) extracted from Escherichia coli BL21 Gold (DE3) using branched DNA as substrate preincubated for 15 mins followed by substrate addition and measured after 90 mins by FRET assay
Summary of the method: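 IC50 is reported as the geometric mean ± SEM of at least three independent determinations.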

[8] = Binding affinity to human Avi-tagged MUS81 (246 to 551 residues)/2x8His-tagged EME1 (246 to 570 residues) extracted from Escherichia coli BL21 Gold (DE3) by SPR analysis
Summary of the method: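 Fragments flagged as hits in a DSF screen were taken into SPR against MUS81-EME1 to confirm binding and obtain Kd. Kd is reported as the geometric mean with geometric standard deviation of at least three determinations.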

[9] = molecular target: Glutamate [NMDA] receptor; experiment: Inhibition of NMDA (unknown origin); type: toxicity, Homo sapiens
[10] = molecular target: GABA-A receptor; anion channel; experiment: Inhibition of GABA (unknown origin); type: toxicity, Homo sapiens
[11] = molecular target: CaV-L (Voltage-gated L-type calcium channel) (Homo sapiens, UniProt O60840+Q01668+Q13698+Q13936); experiment: Inhibition of CaV-L (unknown origin); type: toxicity
Insulin receptor = Insulin receptor (Homo sapiens, UniProt P06213); experiment: Inhibition of INSR (unknown origin); type: toxicity
[12] = Metabolic stability in rat hepatocytes assessed as intrinsic clearance measured per million cells; type: ADME, cell-based, Hepatocyte; conditions: read-out: CLH

Chain of Insulin receptor (P06213 28-758 limits assumed): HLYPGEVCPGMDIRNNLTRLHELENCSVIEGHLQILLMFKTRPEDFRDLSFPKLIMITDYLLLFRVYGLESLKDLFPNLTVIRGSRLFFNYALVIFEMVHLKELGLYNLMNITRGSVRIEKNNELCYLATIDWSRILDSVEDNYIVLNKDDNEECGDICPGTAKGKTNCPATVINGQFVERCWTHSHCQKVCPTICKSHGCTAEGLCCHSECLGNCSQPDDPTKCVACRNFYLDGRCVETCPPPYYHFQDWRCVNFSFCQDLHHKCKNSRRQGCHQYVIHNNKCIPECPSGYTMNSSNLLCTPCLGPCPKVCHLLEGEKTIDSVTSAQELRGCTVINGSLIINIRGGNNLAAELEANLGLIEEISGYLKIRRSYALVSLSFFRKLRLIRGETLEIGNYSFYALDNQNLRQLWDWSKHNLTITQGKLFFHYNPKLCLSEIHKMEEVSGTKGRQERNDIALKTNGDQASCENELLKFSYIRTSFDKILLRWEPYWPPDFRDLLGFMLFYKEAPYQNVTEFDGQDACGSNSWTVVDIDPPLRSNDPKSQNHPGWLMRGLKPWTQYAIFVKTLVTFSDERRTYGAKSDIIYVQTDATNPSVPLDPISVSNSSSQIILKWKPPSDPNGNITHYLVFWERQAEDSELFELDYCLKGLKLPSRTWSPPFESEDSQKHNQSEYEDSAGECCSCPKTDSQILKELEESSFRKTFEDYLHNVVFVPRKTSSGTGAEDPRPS
Chain of Insulin receptor (P06213 763-1382 limits assumed): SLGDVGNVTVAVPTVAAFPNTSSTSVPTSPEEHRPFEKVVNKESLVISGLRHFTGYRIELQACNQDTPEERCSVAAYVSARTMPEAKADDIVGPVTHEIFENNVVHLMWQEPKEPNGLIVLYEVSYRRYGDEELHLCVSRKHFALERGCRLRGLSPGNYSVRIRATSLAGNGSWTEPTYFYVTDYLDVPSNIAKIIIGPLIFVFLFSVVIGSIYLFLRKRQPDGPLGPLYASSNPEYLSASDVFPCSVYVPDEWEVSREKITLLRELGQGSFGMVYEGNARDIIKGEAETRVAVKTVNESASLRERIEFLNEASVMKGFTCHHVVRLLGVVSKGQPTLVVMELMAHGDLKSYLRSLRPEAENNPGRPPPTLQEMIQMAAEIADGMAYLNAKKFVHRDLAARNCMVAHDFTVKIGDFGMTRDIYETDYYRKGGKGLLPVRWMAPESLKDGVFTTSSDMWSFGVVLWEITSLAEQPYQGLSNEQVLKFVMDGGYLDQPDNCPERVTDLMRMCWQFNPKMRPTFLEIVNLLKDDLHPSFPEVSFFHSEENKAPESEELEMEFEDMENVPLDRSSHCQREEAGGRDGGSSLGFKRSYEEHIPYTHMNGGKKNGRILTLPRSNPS
Chain of Voltage-gated inwardly rectifying potassium channel KCNH2 (Q12809 whole entry): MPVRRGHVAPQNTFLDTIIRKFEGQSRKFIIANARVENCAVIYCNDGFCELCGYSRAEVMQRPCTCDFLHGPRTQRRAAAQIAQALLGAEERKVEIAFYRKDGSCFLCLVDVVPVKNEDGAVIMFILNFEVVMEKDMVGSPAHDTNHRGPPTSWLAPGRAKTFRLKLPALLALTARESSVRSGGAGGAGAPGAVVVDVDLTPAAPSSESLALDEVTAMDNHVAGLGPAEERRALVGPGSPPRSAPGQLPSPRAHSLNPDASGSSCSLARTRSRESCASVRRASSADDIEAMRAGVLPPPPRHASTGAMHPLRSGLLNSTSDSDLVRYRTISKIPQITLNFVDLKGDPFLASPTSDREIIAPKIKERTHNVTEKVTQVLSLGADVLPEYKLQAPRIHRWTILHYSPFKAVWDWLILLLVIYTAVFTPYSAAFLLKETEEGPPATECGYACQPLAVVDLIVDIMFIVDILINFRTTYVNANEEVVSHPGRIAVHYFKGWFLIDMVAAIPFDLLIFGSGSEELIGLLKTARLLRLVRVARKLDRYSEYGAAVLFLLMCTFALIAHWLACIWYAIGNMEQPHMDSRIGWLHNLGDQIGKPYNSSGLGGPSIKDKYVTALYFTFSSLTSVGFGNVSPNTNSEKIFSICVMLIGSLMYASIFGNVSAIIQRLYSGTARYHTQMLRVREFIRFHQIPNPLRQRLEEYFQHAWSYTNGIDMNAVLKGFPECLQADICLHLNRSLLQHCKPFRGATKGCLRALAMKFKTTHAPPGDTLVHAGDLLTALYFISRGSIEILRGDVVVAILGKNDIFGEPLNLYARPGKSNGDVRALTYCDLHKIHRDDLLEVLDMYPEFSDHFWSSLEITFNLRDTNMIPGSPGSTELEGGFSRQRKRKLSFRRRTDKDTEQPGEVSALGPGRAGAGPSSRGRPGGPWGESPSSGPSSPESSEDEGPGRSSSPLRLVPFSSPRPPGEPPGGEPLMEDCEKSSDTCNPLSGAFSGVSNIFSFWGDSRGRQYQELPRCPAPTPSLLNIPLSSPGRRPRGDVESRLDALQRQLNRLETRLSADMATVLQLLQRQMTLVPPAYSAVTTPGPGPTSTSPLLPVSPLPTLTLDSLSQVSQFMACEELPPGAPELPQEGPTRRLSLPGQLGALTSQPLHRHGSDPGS

Row | IC50 [7] | Structure (SMILES) | Kd [8] | other results
1 | 320 nM | O=C(O)c1cn(-c2ccc(-c3ccc(C(=O)N4CCNCC4)cc3)cc2)cc(O)c1=O | 670 nM | logD [1]: < 0; Ratio [2]: 1.5; IC50 [3]: > 40000 nM; CLH [4]: < 3 µL/min/mg; IC50 (PDE): > 100000 nM; IC50 [5]: > 100000 nM; Kinetic_solubility [6]: > 200 µM; IC50 [9]: > 100000 nM; IC50 [10]: > 100000 nM; IC50 [11]: > 100000 nM; IC50 (Insulin receptor): > 100000 nM; hepatocyte CLint [12]: 11 µL/min/1e6 cells
2 | 1500 nM | O=C(O)c1nc(-c2ccc3ccccc3c2)[nH]c(=O)c1O | 1300 nM | –
3 | > 100000 nM | COC(=O)c1nc(-c2ccccc2)[nH]c(=O)c1O | 56000 nM | –
4 | 660 nM | O=C(O)c1cn(-c2ccc(-c3ccccc3)cc2)cc(O)c1=O | 790 nM | –
5 | 2800 nM | N#CCc1ccc(-c2ccccc2-c2nc(C(=O)O)c(O)c(=O)[nH]2)cc1 | 540 nM | –
6 | 470 nM | O=C(O)c1cn(-c2ccc(N3CCNCC3)cc2)cc(O)c1=O | 2000 nM | –
7 | 470 nM | N#Cc1cc(N2CCNCC2)ccc1-n1cc(O)c(=O)c(C(=O)O)c1 | 1200 nM | –
8 | 5600 nM | O=C(O)c1nc(-c2cccc(Cl)c2)nc(O)c1O | 4800 nM | –
9 | 2100 nM | O=C(O)c1nc(-c2ccc(Cl)cc2)nc(O)c1O | 1100 nM | –
10 | 1100 nM | O=C(O)c1[nH]c(-c2ccc(-c3ccccc3)cc2)cc(=O)c1O | 430 nM | –
11 | 3900 nM | O=C(O)c1nc(-c2ccccc2)nc(O)c1O | 2300 nM | –
12 | 2000 nM | O=C(O)c1nc(-c2ccc(Br)cc2)nc(O)c1O | 1000 nM | –
13 | 1200 nM | O=C(O)c1nc(-c2ccc(N3CCNCC3)cc2)[nH]c(=O)c1O | 2100 nM | –
14 | > 100000 nM | CN(C)C(=O)c1nc(-c2ccccc2)[nH]c(=O)c1O | > 100000 nM | –
15 | 2000 nM | O=C(O)c1nc(-c2cccc(-c3ccccc3)c2)[nH]c(=O)c1O | 1800 nM | –
16 | 3800 nM | O=C(O)c1nc(-c2ccccc2Cl)[nH]c(=O)c1O | 4000 nM | –
17 | 270 nM | N#Cc1cc(-c2ccc(C(=O)N3CCNCC3)cc2)ccc1-n1cc(O)c(=O)c(C(=O)O)c1 | 1100 nM | logD [1]: < 0; Ratio [2]: 1.1; IC50 [3]: > 40000 nM; CLH [4]: 7 µL/min/mg; IC50 (PDE): > 100000 nM; IC50 [5]: > 100000 nM; Kinetic_solubility [6]: > 200 µM; IC50 [9]: > 100000 nM; IC50 [10]: > 100000 nM; IC50 [11]: > 100000 nM; IC50 (Insulin receptor): > 100000 nM; hepatocyte CLint [12]: 10 µL/min/1e6 cells
18 | > 100000 nM | NC(=O)c1nc(-c2ccccc2)[nH]c(=O)c1O | > 100000 nM | –
19 | 2400 nM | O=C(O)c1nc(-c2ccc(-c3ccccc3)cc2)[nH]c(=O)c1O | 720 nM | –
20 | 4100 nM | O=C(O)c1cc(-c2ccc(-c3ccccc3)cc2)[nH]c(=O)c1O | 1400 nM | –
21 | 2800 nM | O=C(O)c1nc(C2CCCCC2)nc(O)c1O | 2200 nM | –
22 | > 100000 nM | Cc1nc(C(=O)O)c(O)c(=O)[nH]1 | 44000 nM | –
23 | > 100000 nM | CNC(=O)c1nc(-c2ccccc2)[nH]c(=O)c1O | 74000 nM | –
24 | 4500 nM | O=C(O)c1nc(-c2ccccc2-c2ccccc2)[nH]c(=O)c1O | 4300 nM | –
